# Source: ChEMBL document CHEMBL2375279, “Synthesis and biological evaluation of helioxanthin analogues” (Bioorg Med Chem, 2013)
# pEC50: −log10 of the molar value. The source made the active and inactive calls. The rule behind the calls is not given here.
# Legend:
# Hepatitis B virus [1] = assay: Antiviral activity against Hepatitis B virus infected in human HepA2 cells assessed as inhibition of viral surface antigen production after 2 days by enzyme immunoassay; type: functional, organism-based; conditions: for pEC50: HepA2, 48 h
# Outline: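 HepA2 cells (HepG2 transfected with two tandem HBV genome repeats, secreting HBsAg) were seeded at 3 × 10^4 per well (96-well) or 1 × 10^5 per well (24-well) in DMEM with 10% FCS for 24 h. They were washed twice with PBS pH 7.0 and treated with graded concentrations in serum-free DMEM for 48 h. Medium HBsAg was measured by enzyme immunoassay. EC50 is the concentration giving 50% of untreated HBsAg. Mean ± S.D., n = 3.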
# [2] = Cytotoxicity against human HepA2 cells after 2 days by MTT assay; type: cell-based
# Outline: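 HepA2 cells were seeded in DMEM with 10% FCS, attached for 24 h, washed with PBS pH 7.0, and then exposed to various compound concentrations in serum-free DMEM for 48 h. Viable cell number in each well was then determined by MTT assay.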
# Hepatitis B virus [3] = assay: Antiviral activity against Hepatitis B virus infected in human HepA2 cells assessed as inhibition of viral core promoter activity at 3 uM after 24 hrs by luciferase reporter gene assay; conditions: HepA2, 24 h
# Hepatitis B virus [4] = assay: Antiviral activity against Hepatitis B virus infected in human 1.3ES2 cells assessed as inhibition of viral DNA replication at 5 uM after 72 hrs by RT-PCR analysis; type: functional, organism-based
# Outline: (§1)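 1.3ES2 cells (HepG2 clone stably carrying a 1.3-fold HBV ayw genome) were seeded in 100 mm dishes, then exposed to compound (0, 1.0 or 5.0 µM) in serum-free DMEM for 72 h. Virion-associated HBV DNA in the medium was quantified by real-time PCR against a plasmid standard curve (10^3–10^7 copies), with 45 cycles of 95 °C 12 s and 54 °C 20 s. Mean ± S.D., n = 3.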
# Hepatitis B virus [5] = assay: Antiviral activity against Hepatitis B virus infected in human 1.3ES2 cells assessed as reduction of viral RNA level at 5 uM after 48 hrs by Northern blot analysis; type: functional, organism-based
# Outline: (§2)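 1.3ES2 cells were grown to confluence in DMEM with 10% FCS, then switched to serum-free DMEM containing compound (0, 1.0 or 5.0 µM) for 48 h. Total RNA was extracted by phenol/guanidinium isothiocyanate, denatured in 2.2 M formaldehyde and run on a 1.2% agarose formaldehyde gel. It was blotted to nylon and probed with a 32P full-length HBV probe. The 3.5 kb and 2.4/2.1 kb bands were normalized to GAPDH.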
# Hepatitis B virus [6] = assay: Antiviral activity against Hepatitis B virus infected in human 1.3ES2 cells assessed as reduction of middle/major HBsAg mRNA level after 48 hrs by Northern blot analysis; type: functional, organism-based; outline: as §2
# Hepatitis B virus [7] = assay: Antiviral activity against Hepatitis B virus infected in human 1.3ES2 cells assessed as reduction of large HBsAg mRNA level after 48 hrs by Northern blot analysis; type: functional, organism-based; outline: as §2
# Hepatitis B virus [8] = assay: Antiviral activity against Hepatitis B virus infected in human 1.3ES2 cells assessed as inhibition of viral DNA replication after 72 hrs by RT-PCR analysis; type: functional, organism-based; outline: as §1
# Hepatitis B virus [9] = assay: Antiviral activity against Hepatitis B virus infected in human 1.3ES2 cells assessed as reduction of HBeAg mRNA and pregenomic RNA level after 48 hrs by Northern blot analysis; type: functional, organism-based; outline: as §2
# Hepatitis B virus [10] = assay: Antiviral activity against Hepatitis B virus infected in human HepA2 cells assessed as inhibition of viral core promoter activity at 0.03 uM after 24 hrs by luciferase reporter gene assay; conditions: HepA2, 24 h
# Hepatitis B virus [11] = assay: Antiviral activity against Hepatitis B virus infected in human HepA2 cells assessed as inhibition of viral core promoter activity after 24 hrs by luciferase reporter gene assay
Structure (SMILES),pEC50 (Hepatitis B virus [1]),CC50 at 48 h [2],other results
CCCCCOC(=O)CN1Cc2c(cc3ccc4c(c3c2-c2ccc3c(c2)OCO3)OCO4)C1=O,< 4.90,3.05 µM,
COC(=O)CN1Cc2c(cc3ccc4c(c3c2-c2ccc3c(c2)OCO3)OCO4)C1=O,6.07,> 12.5 µM,
COc1cc(-c2c3c(cc4ccc5c(c24)OCO5)C(=O)OC3)ccc1O,,> 12.5 µM,
COc1cc(-c2c(COC(C)=O)c(COC(C)=O)cc3ccc4c(c23)OCO4)ccc1OC(C)=O,5.56,> 12.5 µM,
COc1ccc(-c2c3c(cc4ccc5c(c24)OCO5)COC3=O)cc1O,5.76,> 12.5 µM,
N#Cc1cc2ccc3c(c2c(-c2ccc4c(c2)OCO4)c1C#N)OCO3,< 5.22,> 12.5 µM,
N#CCCCCCCCCOc1ccc(-c2c3c(cc4ccc5c(c24)OCO5)C(=O)OC3)cc1O,< 4.90,> 12.5 µM,
COc1ccc(-c2c3c(cc4ccc5c(c24)OCO5)C(=O)OC3)cc1OC,< 5.22,,
CCCCCC(=O)OCc1cc2ccc3c(c2c(-c2ccc(O)c(OC)c2)c1COC(=O)CCCCC)OCO3,< 4.90,> 12.5 µM,
O=C1OCc2c1cc1ccc3c(c1c2-c1ccc2c(c1)OC(F)(F)O2)OCO3,6.42,> 12.5 µM,
COc1cc(-c2c(CO)c(COC(C)=O)cc3ccc4c(c23)OCO4)ccc1O,< 4.90,> 12.5 µM,
O=C1c2cc3ccc4c(c3c(-c3ccc5c(c3)OCO5)c2CN1CCO)OCO4,< 5.22,> 12.5 µM,
N#CCCN1Cc2c(cc3ccc4c(c3c2-c2ccc3c(c2)OCO3)OCO4)C1=O,< 5.22,> 12.5 µM,
CC(=O)OCc1cc2ccc3c(c2c(-c2ccc(OC(C)=O)c(OC(C)=O)c2)c1COC(C)=O)OCO3,< 4.90,> 12.5 µM,
COc1ccc(-c2c(CO)c(CO)cc3ccc4c(c23)OCO4)cc1OC,< 4.90,> 12.5 µM,
CCCCCC(=O)OCc1cc2ccc3c(c2c(-c2ccc4c(c2)OCO4)c1COC(=O)CCCCC)OCO3,5.72,> 12.5 µM,
OCc1cc2ccc3c(c2c(-c2ccc(O)c(O)c2)c1CO)OCO3,< 4.90,> 12.5 µM,
CC(=O)OCc1cc2ccc3c(c2c(-c2ccc(O)c(OC(C)=O)c2)c1COC(C)=O)OCO3,< 4.90,> 12.5 µM,
COc1ccc(-c2c(COC(C)=O)c(COC(C)=O)cc3ccc4c(c23)OCO4)cc1OC,5.52,> 12.5 µM,
CC(=O)OCc1cc2ccc3c(c2c(-c2ccc4c(c2)OCO4)c1CO)OCO3,,> 12.5 µM,
CC(=O)Oc1cc(-c2c3c(cc4ccc5c(c24)OCO5)C(=O)OC3)ccc1OCCCCCCCCC#N,< 4.90,> 12.5 µM,

Structure (SMILES),pEC50 (Hepatitis B virus [1]),CC50 at 48 h [2],other results
CCCCCC(=O)OCc1cc2ccc3c(c2c(-c2ccc(OC)c(O)c2)c1CO)OCO3,5.71,> 12.5 µM,
O=C1OCc2cc3ccc4c(c3c(-c3ccc(O)c(O)c3)c21)OCO4,5.47,> 12.5 µM,
COc1ccc(-c2c(CO)c(COC(C)=O)cc3ccc4c(c23)OCO4)cc1OC,5.43,> 12.5 µM,
O=C1OCc2c1cc1ccc3c(c1c2-c1ccc2c(c1)OCO2)OCO3 [HELIOXANTHIN],,,inhibition at 3 µM (Hepatitis B virus [3]): 30%
CCCCCC(=O)OCc1cc2ccc3c(c2c(-c2ccc(O)c(O)c2)c1COC(=O)CCCCC)OCO3,< 4.90,> 12.5 µM,
COc1cc(-c2c3c(cc4ccc5c(c24)OCO5)COC3=O)ccc1O,5.40,> 12.5 µM,
CCCCCC(=O)OCc1cc2ccc3c(c2c(-c2ccc(OC)c(O)c2)c1COC(=O)CCCCC)OCO3,5.48,> 12.5 µM,
CCCCCC(=O)OCc1cc2ccc3c(c2c(-c2ccc(OC)c(OC)c2)c1CO)OCO3,< 4.90,> 12.5 µM,
COc1ccc(-c2c(COC(C)=O)c(COC(C)=O)cc3ccc4c(c23)OCO4)cc1OC(C)=O,6.19,> 12.5 µM,
COc1cc(-c2c(CO)c(CO)cc3ccc4c(c23)OCO4)ccc1O,5.56,> 12.5 µM,
CCCCCC(=O)OCc1cc2ccc3c(c2c(-c2ccc4c(c2)OCO4)c1CO)OCO3,5.72,> 12.5 µM,
CCCCCC(=O)OCc1cc2ccc3c(c2c(-c2ccc(OC)c(OC(=O)CCCCC)c2)c1COC(=O)CCCCC)OCO3,< 4.90,> 12.5 µM,
COc1cc(-c2c3c(cc4ccc5c(c24)OCO5)C(=O)OC3)ccc1OC(C)=O,< 5.22,> 12.5 µM,inhibition (Hepatitis B virus [4]): inactive; Activity (Hepatitis B virus [5]): inactive
COc1ccc(-c2c3c(cc4ccc5c(c24)OCO5)C(=O)OC3)cc1OC(C)=O,7.22,> 12.5 µM,Activity (Hepatitis B virus [6]): Dose-dependent effect; Activity (Hepatitis B virus [7]): Dose-dependent effect; inhibition (Hepatitis B virus [8]): Dose-dependent effect; Activity (Hepatitis B virus [9]): Dose-dependent effect; inhibition (Hepatitis B virus [1]): Dose-dependent effect; inhibition at 0.03 µM (Hepatitis B virus [10]): 40%; inhibition (Hepatitis B virus [11]): Dose-dependent effect
COc1cc(-c2c(COC(C)=O)c(COC(C)=O)cc3ccc4c(c23)OCO4)ccc1O,< 4.90,> 12.5 µM,
COc1ccc(-c2c(CO)c(CO)cc3ccc4c(c23)OCO4)cc1O,6.17,> 12.5 µM,
COc1ccc(-c2c(CO)c(COC(C)=O)cc3ccc4c(c23)OCO4)cc1O,6.31,> 12.5 µM,
O=C(O)CN1Cc2c(cc3ccc4c(c3c2-c2ccc3c(c2)OCO3)OCO4)C1=O,< 5.22,> 12.5 µM,
CCCCCCCCOC(=O)CN1Cc2c(cc3ccc4c(c3c2-c2ccc3c(c2)OCO3)OCO4)C1=O,< 5.22,> 12.5 µM,
CC(=O)OCc1cc2ccc3c(c2c(-c2ccc(O)c(O)c2)c1COC(C)=O)OCO3,< 4.90,> 12.5 µM,
